ChEMBL document CHEMBL1208681, “Synthesis and antitumor activities of novel 1,4-disubstituted phthalazine derivatives” (Eur J Med Chem, 2010)

How the values were obtained:
MDA-MB-231 [1] = test: Cytotoxicity against human MDA-MB-231 cells after 72 hrs by MTT assay; assay type: functional, cell-based; settings: MDA-MB-231, 72 h
Method in brief: (§1)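 Cells grown in MEM with 10% FBS. About 4 × 10^3 cells per well were seeded and held 24 h at 37 °C in 5% CO2. Compounds were added at the indicated final concentrations for 72 h. MTT was added to 5 µg/mL final for 4 h at 37 °C. Formazan was dissolved in DMSO and read at 492 nm against 630 nm reference. Each line was tested twice; IC50 is the mean of two determinations.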

MDA-MB-231 [2] = test: Ratio of IC50 for compound to IC50 for PTK-787 for human MDA-MB-231 cells; assay type: functional
A549 [3] = test: Cytotoxicity against human A549 cells after 72 hrs by MTT assay; assay type: functional, cell-based; method in brief: as §1
HT-29 [4] = test: Ratio of IC50 for compound to IC50 for PTK-787 for human HT-29 cells; assay type: functional
HT-29 [5] = test: Cytotoxicity against human HT-29 cells after 72 hrs by MTT assay; assay type: functional, cell-based; method in brief: as §1
A549 [6] = test: Ratio of IC50 for compound to IC50 for PTK-787 for human A549 cells; assay type: functional
[7] = Homo sapiens, A549, 72 h, read-out: IC50
[8] = Homo sapiens, HT-29, 72 h, read-out: IC50

Row | Structure (SMILES) | IC50 (MDA-MB-231 [1]) [µM] | Ratio IC50 (MDA-MB-231 [2]) | IC50 (A549 [3]; [7]) [µM] | Ratio IC50 (HT-29 [4]) | IC50 (HT-29 [5]; [8]) [µM] | Ratio IC50 (A549 [6]) | IC50 (A549 [3]; a549) | IC50 (HT-29 [5]; ht-29)
1 | O=C(CN1CCN(c2nnc(Cc3ccncc3)c3ccccc23)CC1)Nc1ccc(F)c(F)c1 | 0.00084 | 69000 | 3.79 | 10.8 | 2.32 | 5.6 | – | –
2 | O=C(CN1CCN(c2nnc(Cc3ccncc3)c3ccccc23)CC1)Nc1ccc(F)c(Cl)c1 | 0.004 | – | 12.3 | – | 0.88 | – | – | –
3 | O=C(CN1CCN(c2nnc(Cc3ccncc3)c3ccccc23)CC1)Nc1ccc(F)c(C(F)(F)F)c1 | 0.0019 | – | 16 | – | 1.11 | – | – | –
4 | Cc1ccc(F)cc1NC(=O)CN1CCN(c2nnc(Cc3ccncc3)c3ccccc23)CC1 | 0.0064 | – | 38.9 | – | 0.47 | – | – | –
5 | O=C(CN1CCN(c2nnc(Cc3ccncc3)c3ccccc23)CC1)Nc1cc(C(F)(F)F)ccc1Cl | 0.0037 | – | 1.85 | – | 4.81 | – | – | –
6 | Cc1cccc(Cl)c1NC(=O)CN1CCN(c2nnc(Cc3ccncc3)c3ccccc23)CC1 | 2.67 | – | 7.19 | – | 22.6 | – | – | –
7 | O=C(CN1CCN(c2nnc(Cc3ccncc3)c3ccccc23)CC1)Nc1c(F)cccc1F | 1.9 | – | 54.4 | – | 28.7 | – | – | –
8 | Cc1ccc(NC(=O)CN2CCN(c3nnc(Cc4ccncc4)c4ccccc34)CC2)c(C)c1 | 0.24 | – | 45 | – | 1.93 | – | – | –
9 | COc1ccc(NC(=O)CN2CCN(c3nnc(Cc4ccncc4)c4ccccc34)CC2)cc1OC | 0.1 | – | 26.5 | – | 40.1 | – | – | –
10 | O=C(CN1CCN(c2nnc(Cc3ccncc3)c3ccccc23)CC1)Nc1cccc(F)c1 | 0.0044 | – | 4.6 | – | 6.13 | – | – | –
11 | O=C(CN1CCN(c2nnc(Cc3ccncc3)c3ccccc23)CC1)Nc1cccc(Br)c1 | 0.0017 | – | 1.53 | – | 1.35 | – | – | –
12 | O=C(CN1CCN(c2nnc(Cc3ccncc3)c3ccccc23)CC1)Nc1ccc(Br)cc1 | 0.019 | – | 2.71 | – | 1.99 | – | – | –
13 | Cc1ccccc1NC(=O)CN1CCN(c2nnc(Cc3ccncc3)c3ccccc23)CC1 | 0.2 | – | 43.1 | – | 15 | – | – | –
14 | O=C(CN1CCN(c2nnc(Cc3ccccc3)c3ccccc23)CC1)Nc1ccc(F)c(F)c1 | 2.75 | – | 10.1 | – | 9.51 | – | – | –
15 | O=C(CN1CCN(c2nnc(Cc3ccccc3)c3ccccc23)CC1)Nc1ccc(F)c(Cl)c1 | 7.36 | – | – | – | 13.3 | – | Not Active | –
16 | O=C(CN1CCN(c2nnc(Cc3ccccc3)c3ccccc23)CC1)Nc1ccc(F)c(C(F)(F)F)c1 | 0.76 | – | 2.48 | – | 4.59 | – | – | –
17 | Cc1ccc(F)cc1NC(=O)CN1CCN(c2nnc(Cc3ccccc3)c3ccccc23)CC1 | 19.2 | – | – | – | 170 | – | Not Active | –
18 | O=C(CN1CCN(c2nnc(Cc3ccccc3)c3ccccc23)CC1)Nc1cc(C(F)(F)F)ccc1Cl | 19.5 | – | 89 | – | 66.8 | – | – | –
19 | Cc1cccc(Cl)c1NC(=O)CN1CCN(c2nnc(Cc3ccccc3)c3ccccc23)CC1 | 3.92 | – | 7.42 | – | 53.6 | – | – | –
20 | O=C(CN1CCN(c2nnc(Cc3ccccc3)c3ccccc23)CC1)Nc1c(F)cccc1F | 5.49 | – | 84.5 | – | 19.7 | – | – | –
21 | Cc1ccc(NC(=O)CN2CCN(c3nnc(Cc4ccccc4)c4ccccc34)CC2)c(C)c1 | 180 | – | – | – | – | – | Not Active | Not Active
22 | COc1ccc(NC(=O)CN2CCN(c3nnc(Cc4ccccc4)c4ccccc34)CC2)cc1OC | 32.2 | – | – | – | 145 | – | Not Active | –
23 | O=C(CN1CCN(c2nnc(Cc3ccccc3)c3ccccc23)CC1)Nc1cccc(F)c1 | 3.73 | – | 130 | – | 95 | – | – | –
24 | O=C(CN1CCN(c2nnc(Cc3ccccc3)c3ccccc23)CC1)Nc1cccc(Br)c1 | 3.88 | – | – | – | 13.4 | – | Not Active | –
25 | O=C(CN1CCN(c2nnc(Cc3ccccc3)c3ccccc23)CC1)Nc1ccc(Br)cc1 | 12.4 | – | 2 | – | 60.2 | – | – | –
26 | Cc1ccccc1NC(=O)CN1CCN(c2nnc(Cc3ccccc3)c3ccccc23)CC1 | 17.3 | – | – | – | 113 | – | Not Active | –
27 | Clc1ccc(Nc2nnc(Cc3ccncc3)c3ccccc23)cc1 [VATALANIB] | 57.7 | – | 21.2 | – | 22.1 | – | – | –
